Source: PubChem BioAssay
TRPC4 PAM: positive allosteric modulators of TRPC4, primary screen, cell-based, mouse TRPC4beta, HEK293 mu-opioid, Fluo-4 calcium | 310,000 compounds, 0.42% hits | B-score at 10 µM | Short transient receptor potential channel 4 (Mus musculus), Q9QUQ5 | DAMGO EC20, Fluo-4 Ca2+ flux; stronger effect = higher value;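 active = B-score of calcium response area above 5 SD of library B-scores, with initial fluorescence ratio within 5 SD of library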;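 note: B-score of integrated fluorescence ratio over time as area under calcium response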
Target sequence (Q9QUQ5 whole entry, looked up): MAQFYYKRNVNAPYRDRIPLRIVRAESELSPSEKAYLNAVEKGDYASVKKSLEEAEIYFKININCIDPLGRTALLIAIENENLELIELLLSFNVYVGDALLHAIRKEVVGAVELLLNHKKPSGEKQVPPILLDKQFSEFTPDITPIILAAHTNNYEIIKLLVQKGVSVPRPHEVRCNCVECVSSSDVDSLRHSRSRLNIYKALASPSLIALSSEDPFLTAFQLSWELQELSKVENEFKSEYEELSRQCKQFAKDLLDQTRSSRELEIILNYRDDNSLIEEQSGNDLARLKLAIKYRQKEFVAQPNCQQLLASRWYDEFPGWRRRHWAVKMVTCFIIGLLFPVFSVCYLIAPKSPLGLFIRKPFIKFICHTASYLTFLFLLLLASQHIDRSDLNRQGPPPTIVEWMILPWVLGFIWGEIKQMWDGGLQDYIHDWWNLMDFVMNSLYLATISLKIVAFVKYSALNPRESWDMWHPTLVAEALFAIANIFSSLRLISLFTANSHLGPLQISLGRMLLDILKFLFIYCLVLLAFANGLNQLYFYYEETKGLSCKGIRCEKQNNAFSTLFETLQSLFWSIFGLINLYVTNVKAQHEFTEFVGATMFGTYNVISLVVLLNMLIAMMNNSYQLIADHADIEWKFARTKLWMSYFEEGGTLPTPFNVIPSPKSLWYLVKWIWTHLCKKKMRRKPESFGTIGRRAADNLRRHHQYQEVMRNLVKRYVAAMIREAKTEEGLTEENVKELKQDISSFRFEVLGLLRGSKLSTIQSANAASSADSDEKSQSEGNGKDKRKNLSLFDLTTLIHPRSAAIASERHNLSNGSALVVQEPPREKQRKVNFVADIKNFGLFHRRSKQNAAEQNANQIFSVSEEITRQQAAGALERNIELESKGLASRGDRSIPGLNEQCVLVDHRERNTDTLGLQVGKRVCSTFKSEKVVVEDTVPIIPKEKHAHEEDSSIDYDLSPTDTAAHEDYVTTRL
TRPC4 act: activators of mouse TRPC4 channel, primary screen, Fluo4 calcium, HEK293 TRPC4beta/mu-opioid cells; Short transient receptor potential channel 4 (Mus musculus), Q9QUQ5; Fluo4 calcium fluorescence; stronger effect = higher value; B-score at 10 µM; 310,000 compounds, 0.49% hits;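 active = B-score above 5 SD of library B-scores, and initial fluorescence ratio not above library mean plus 5 SD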;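 note: positive B-score marks a calcium rise read as TRPC4 activation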
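Incubation: 45 min room-temperature Fluo4 loading, 110 s read / System: HEK293 cells stably co-expressing mouse TRPC4beta and mu-opioid receptor / Signal: Fluo4 fluorescence, kinetic / Control set: buffer (low) and maximal DAMGO (high) / Measure: integrated baseline-normalised fluorescence ratio, converted to per-well B score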
TRPC4 block: inhibitors of mouse TRPC4 channel, primary screen, Fluo4 calcium, HEK293 TRPC4beta/mu-opioid cells; Short transient receptor potential channel 4 (Mus musculus), Q9QUQ5; DAMGO-evoked Fluo4 calcium flux; stronger effect = lower value; B-score at 10 µM; 300,000 compounds, 0.39% hits; AID 2247, 2010;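 active = B-score over 3 SD under the library average, no early fluorescence shift, positive overall ratio signal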
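test system = HEK293 cells with stable TRPC4beta plus mu-opioid receptor expression | detection = Fluo4 Ca2+ flux fluorescence | read-out = integrated fluorescence ratio relative to baseline, converted to per-well B score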
TRPC6 act: mouse TRPC6 channel activators, primary screen, cell-based, HEK293, membrane potential dye | Short transient receptor potential channel 6 (Mus musculus), Q61143 | HEK293-TRPC6 membrane potential dye fluorescence; stronger effect = higher value | B-score at 10 µM | 310,000 compounds, 0.13% hits;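 active = B-score of the integrated fluorescence ratio above library mean plus 3 SD, and starting fluorescence ratio within library mean plus 5 SD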;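 note: higher score means more depolarization so channel activation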
TRPC6 inhibitor: mouse TRPC6 channel inhibitors, primary screen, cell-based, HEK293, membrane potential dye; Short transient receptor potential channel 6 (Mus musculus), Q61143; ACh-evoked depolarization; stronger effect = lower value; B-score at 10 µM; 310,000 compounds, 1.1% hits;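 active = B-score under library mean minus 3 SD, initial fluorescence not abnormally high, positive integrated signal ratio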;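 note: B-score derived from integrated fluorescence ratio over the kinetic read; more negative B-score means stronger inhibition of depolarization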
TRPC4 sel inh 2: mouse TRPC4 off-target activity of TRPC6 inhibitors, second screen | shares compounds with TRPC6 inhibitor | HEK293 TRPC4/MOR, membrane potential dye fluorescence; channel activated by saturating DAMGO dose | inhibition, % at 10 µM | 920 compounds, 42% hits | AID 2776;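 active = compounds whose fluorescence signal differed from control wells by over 3 SD, either direction, in both duplicate plates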
TRPC4 spec: mouse TRPC4 modulation by TRPC6 hits, confirmation, selectivity assay for TRPC6 inhibitor project, cell-based, HEK293 TRPC4/mu-opioid, membrane potential dye | shares compounds with TRPC6 inhibitor | 920 compounds, 61% hits | membrane potential fluorescence | AID 2777, 2010 | activity change, negative = inhibition, % at 10 µM;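 active = rise or fall in signal beyond 3 SD of buffer-only wells in both replicate plates, either sign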;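 note: integrated kinetic ratio of fluorescence range over baseline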
HEK293 MPD ctr 2-1: nonspecific membrane potential effects, parental HEK293, confirmation, counter-screen for TRPC6 inhibitor project, cell-based, second counter screen. shares compounds with TRPC6 inhibitor. parental HEK293 membrane potential dye fluorescence; maximal acetylcholine challenge after compound addition. signal change vs control, % at 10 µM. 920 compounds, 31% hits. AID 2779, 2010;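 active = membrane potential signal moving either way by over 3 SD of the maximum-effect control, in both duplicate plates, meaning non-specific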
HEK293 MPD ctr-1: membrane potential modulation in parental HEK293, confirmation, counter-screen for TRPC6 inhibitor project, cell-based | shares compounds with TRPC6 inhibitor | parental HEK293 membrane potential dye fluorescence | membrane potential signal change, % at 10 µM | 920 compounds, 60% hits | AID 2780, 2010;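 active = membrane potential signal shifting up or down by more than 3 SD of buffer-only wells, on both duplicate plates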
HEK293 MPD ctr-2: parental HEK293 membrane potential modulation, confirmation, counter-screen for TRPC6 modulator project, cell-based. shares compounds with TRPC6 inhibitor. membrane potential dye fluorescence. 2,400 compounds, 51% hits. membrane potential signal change, % at 10 µM. AID 488924, 2010;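 active = membrane potential signal moves up or down beyond 5 SD from buffer-only wells, on both duplicate plates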
HEK293 MPD ctr 2-2: second counter-screen for TRPC6 modulators: effect in parental HEK293 cells; shares compounds with TRPC6 inhibitor; membrane potential dye fluorescence; after compound, maximal acetylcholine stimulation; inhibition, % at 10 µM; 2,400 compounds, 14% hits; AID 488926;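 active = membrane potential signal drops by more than 5 SD from the mean control signal, in both duplicate plates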;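 note: plate controls were acetylcholine ECmax control wells for no effect and buffer only wells for full effect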
TRPC4/MOR mod: TRPC4 modulation by TRPC6 hit compounds, confirmation, selectivity assay for TRPC6 modulator project, cell-based, HEK293 TRPC4/mu-opioid, membrane potential dye, mouse; shares compounds with TRPC6 inhibitor; membrane potential fluorescence; percent change from control (negative = decrease, positive = increase), % at 10 µM; 2,400 compounds, 69% hits;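 active = membrane potential signal moved up or down beyond 5 SD of buffer control wells, in both duplicate plates, actives on both sides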;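 note: plate controls were assay buffer wells for no effect and DAMGO maximal-effect wells for full effect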
TRPC4 ctr inh 2: second selectivity test of TRPC6 modulators against mouse TRPC4. shares compounds with TRPC6 inhibitor. HEK293 TRPC4/mu-opioid, membrane potential dye fluorescence; stimulated with maximal-effect DAMGO. inhibition, % at 10 µM. 2,400 compounds, 55% hits. AID 488928;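 active = drop in membrane potential signal beyond 5 SD of the control wells in both duplicate plates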;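 note: TRPC4 counter screen for TRPC6 hits run under conditions tuned for TRPC6 not TRPC4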
TRPC6 inh conf: mouse TRPC6 channel inhibitors, confirmation, HEK293 cells, membrane potential dye, duplicate; ACh-evoked depolarization; AID 488960, 2010; 3,300 compounds, 43% hits; inhibition, % at 10 µM; shares compounds with TRPC6 inhibitor;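 active = fluorescence ratio falls more than 5 SD below the full-stimulation control mean, in both duplicate runs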;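 note: integrated fluorescence ratio of peak minus minimum over baseline after agonist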
TRPC6 act confirm: mouse TRPC6 channel activators, confirmation, HEK293 cells, membrane potential dye, duplicate | AID 488961, 2010 | shares compounds with TRPC6 inhibitor | 2,800 compounds, 11% hits | HEK293-TRPC6 membrane potential dye fluorescence, FDSS | activation, % at 10 µM;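 active = ratio signal rise beyond 5 SD above unstimulated control wells' mean, seen in both duplicate runs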;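 note: plate controls were buffer EC0 wells for no effect and acetylcholine ECmax response for full effect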
Active calls of the source: *; i = inactive; x = no result shown. Compounds with a hit are over-represented: about 2.3% of the library has one in this group of screens.

SMILES | TRPC4 PAM | TRPC4 act | TRPC4 block | TRPC6 act | TRPC6 inhibitor | TRPC4 sel inh 2 | TRPC4 spec | HEK293 MPD ctr 2-1 | HEK293 MPD ctr-1 | HEK293 MPD ctr-2 | HEK293 MPD ctr 2-2 | TRPC4/MOR mod | TRPC4 ctr inh 2 | TRPC6 inh conf | TRPC6 act confirm
Cc1c(C(O)CN2CCN(Cc3ccc4c(c3)OCO4)CC2)c2ccccc2n1C (stereo not drawn) | i | i | i | i | -5.1* | x | x | x | x | i | i | 11%* | 88%* | 55%* | i
Cc1ccc(CNC(=O)c2cc3c(=O)n4ccccc4nc3n(CC3CCCO3)c2=N)cc1 (stereo not drawn) | 11* | i | i | i | -6.2* | x | x | x | x | i | i | -36%* | 52%* | 64%* | i
CNC(=O)N(O)C1N(/N=C/c2cc(Br)ccc2O)C(=S)SC1(C)C (stereo not drawn) | i | i | i | i | -6.7* | i | -12%* | i | -212%* | x | x | x | x | i | i
Cc1ccc(C(=O)N(CCCN(C)C)c2nc3ccc(Cl)cc3s2)cc1C | i | i | i | i | i | x | x | x | x | x | x | x | x | x | x
Cc1ccc(-n2nnnc2CNC(=O)c2ccc3c(c2)OCO3)cc1C | i | i | i | i | -8.1* | x | x | x | x | i | 95%* | 19%* | i | 80%* | i
c1ccc(N2CCN(c3ccccc3)C2c2cccnc2)cc1 | i | i | i | i | -5.6* | x | x | x | x | i | i | 18%* | 31%* | i | x
Cc1ccc(C)n1-c1nnc(N2CCC(C(=O)NCCCN3CCN(C)CC3)CC2)s1 | i | i | i | i | i | x | x | x | x | x | x | x | x | x | x
COc1ccc(Nc2nc(NCC3CCCO3)c3ccccc3n2)c(OC)c1 (stereo not drawn) | i | i | -6* | i | -9.8* | 48%* | -16%* | i | -223%* | x | x | x | x | 75%* | i
CN1CCN(c2ccc(NC(=O)c3ccc(Cl)cc3Cl)cc2)CC1 | i | i | i | i | -5.9* | x | x | x | x | i | i | i | i | i | i
O=C1CN(C(=O)C2CCC(=O)N(CCc3ccc(Cl)cc3)C2)CCN1 (stereo not drawn) | i | i | i | i | i | x | x | x | x | x | x | x | x | x | x
CC1CCN(Cc2ccc(NC(=O)C3CCN(c4nnc(-n5cccc5)s4)CC3)cc2)CC1 | i | i | i | i | -7.8* | 71%* | i | i | i | x | x | x | x | i | i
Nc1ccccc1CNc1nc(NCCO)nc2c1ncn2CCN1CCOCC1 | i | i | i | i | i | x | x | x | x | x | x | x | x | x | x
NCCNc1cc(N2CCCC2)ccc1[N+](=O)[O-] | i | i | i | i | -6.3* | x | x | x | x | -164%* | i | -31%* | 70%* | 58%* | i
Cc1c(C)n(Cc2ccccc2)c2ncnc(NN)c12 | i | i | i | i | i | x | x | x | x | x | x | x | x | x | x
CC(=O)N1CCN(c2ccc(N=Cc3c(O)n(Cc4ccccc4)c(=O)[nH]c3=O)cc2)CC1 | i | i | i | i | -5.6* | x | x | x | x | 188%* | i | -24%* | i | i | i
Cc1ccc(-c2n[nH]c(=S)n2-c2ccccc2)cc1 | i | i | i | i | i | x | x | x | x | x | x | x | x | x | x
CN1CCN(CC(O)Cn2c3ccccc3c3ccccc32)CC1 (stereo not drawn) | i | i | i | i | i | x | x | x | x | x | x | x | x | x | x
